The results in this text go back to ChEMBL document CHEMBL2010694, “Indolyl and dihydroindolyl N-glycinamides as potent and in vivo active NPY5 antagonists” (Bioorg Med Chem Lett, 2012).

The structures appear in SMILES notation.

Data set [1] is described as follows: Half life in Sprague-Dawley rat plasma at 2 mg/kg, po and 1 mg/kg, iv after 24 hrs wash out period by HPLC analysis. In kind it is ADME, organism-based. The procedure, abridged:
(§1)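 Male Sprague-Dawley rats (200–250 g), jugular and carotid artery cannulated; compound dissolved in 20% beta cyclodextrin, pH adjusted with methane sulfonic acid. Serial blood sampled at 12 time points over 24 h post dose by automated sampler; plasma from centrifugation analysed by HPLC; PK parameters by non-compartmental analysis of plasma concentration–time profile.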

Data set [2] in a line: Drug uptake in cPP-induced feeding Sprague-Dawley rat model brain at 10 mg/kg, po after 1 hr. In kind it is ADME, organism-based. Also on record: dose 10 mg/kg, route oral. As to conditions: read-out: Drug uptake. The procedure, abridged: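 Satellite animals from the cPP feeding study dosed orally at 0.1, 1 or 10 mg/kg; plasma (ng/mL) and brain (ng/g) levels measured 1 h after dosing.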

The nature of data set [3]: Cmax in Sprague-Dawley rat plasma at 2 mg/kg, po and 1 mg/kg, iv after 24 hrs wash out period by HPLC analysis. In kind it is ADME, organism-based. The procedure, abridged: as §1
Another data set deals with MDR. Nature of the data set: Efflux ratio of permeability from basolateral to apical side over apical to basolateral side in MDCK cells expressing MDR. It is filed as ADME, cell-based, Canis lupus familiaris. As to conditions: dog, MDCK-MDR1. The procedure, abridged:
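Bidirectional permeability measured across a Pgp-overexpressing mdr-MDCK cell monolayer, apical-to-basolateral and basolateral-to-apical. Apparent permeability (Papp, 10^-6 cm/s) was determined in each direction, and the efflux ratio was taken as Papp B–A over Papp A–B.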

Data set [4] in a line: Plasma concentration in Sprague-Dawley rat at 10 mg/kg, po after 1 hr by LC-MS/MS analysis. It is filed as ADME, organism-based. Also on record: dose 10 mg/kg, route oral. The procedure, abridged:
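Male Sprague-Dawley rats (300–350 g), femoral artery cannulated; single 10 mg/kg oral dose in an appropriate vehicle, N = 3. Blood taken predose, 1, 2 and 4 h; brains then collected and stored at -80 °C. Equal portions of plasma or homogenized brain from the three rats pooled per time point, protein precipitated, quantified by LC/MS/MS.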

The next data set concerns the target T1, Cytochrome P450 2C8 (Homo sapiens, UniProt P10632).
T1 sequence (P10632 whole entry): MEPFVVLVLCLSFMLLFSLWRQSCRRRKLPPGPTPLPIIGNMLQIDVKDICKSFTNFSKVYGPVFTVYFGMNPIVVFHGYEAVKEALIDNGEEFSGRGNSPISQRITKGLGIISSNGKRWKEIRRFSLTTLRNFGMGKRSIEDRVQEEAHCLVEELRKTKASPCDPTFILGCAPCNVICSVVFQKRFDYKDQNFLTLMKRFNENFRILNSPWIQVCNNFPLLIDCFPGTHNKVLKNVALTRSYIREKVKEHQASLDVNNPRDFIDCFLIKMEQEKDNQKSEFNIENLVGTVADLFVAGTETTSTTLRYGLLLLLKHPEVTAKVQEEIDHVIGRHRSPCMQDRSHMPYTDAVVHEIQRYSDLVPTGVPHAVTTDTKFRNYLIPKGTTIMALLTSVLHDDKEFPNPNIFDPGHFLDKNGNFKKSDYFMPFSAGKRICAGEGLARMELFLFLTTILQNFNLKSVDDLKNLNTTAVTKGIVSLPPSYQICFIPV
Nature of the data set: Inhibition of CYP2C8. It is filed as ADME.

The term half-life denotes how long it takes for the measured level to halve. What is called Cmax is the peak of the concentration-time curve. One may read the efflux ratio as a quotient of directional permeabilities that is used to spot active efflux. In general, IC50 refers to the concentration that gives 50% inhibition. Compound `CC(C)S(=O)(=O)NC[C@H]1CC[C@H](NC(=O)CN2CCc3cc(Cl)ccc32)CC1` showed a half-life in data set [1] of 4.4 h. In addition, the concentration at 1 h in data set [2] is 151 ng/g; in data set [4] it was 5.47 µM. Moreover, in data set [3], the Cmax was found to be 700 ng/mL. Besides, the efflux ratio in the data set on MDR stood at 26. For the same compound, the IC50 against Cytochrome P450 2C8 was 8.2 µM.
